Source: ChEMBL document CHEMBL1135836, “Cyclodextrin-derived host molecules as reversal agents for the neuromuscular blocker rocuronium bromide: synthesis and structure-activity relationships” (J Med Chem, 2002)

Tests used:
Type in all cases: functional
Cavia porcellus [1] = assay: In vivo reversal activity versus ~90% block by rocuronium in guinea pig
Outline: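 Male Dunkin-Hartley guinea pigs (600-900 g), anaesthetized ip with pentobarbitone 10 mg/kg plus urethane 1000 mg/kg, tracheotomized and ventilated. Continuous iv rocuronium infusion (~10 nmol kg-1 min-1) was raised to a steady 85-90% block. Increasing iv doses of agent were given cumulatively. ED50 = 50% recovery versus preblock twitch, by regression. Mean ± SEM of at least two experiments, or one.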

Cavia porcellus [2] = assay: In vivo reversal activity versus ~90% block by rocuronium in guinea pig, expressed as % of maximum reversal at 7.3 umol/kg conc.
Outline: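 Male Dunkin-Hartley guinea pigs (600-900 g) anaesthetized ip with pentobarbitone 10 mg/kg plus urethane 1000 mg/kg, tracheotomized and artificially ventilated. Continuous iv rocuronium bromide infusion (~10 nmol kg-1 min-1) raised until steady-state twitch block of 85-90%. Increasing single iv doses of reversal agent given by a separate catheter. Max reversal is peak twitch recovery versus preblock height at highest dose tested; means ± SEM, n ≥ 2 or single experiment.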

Mus musculus [3] = species: Mus musculus; assay: In vitro reversal activity versus ~90% block by rocuronium in isolated mouse hemidiaphragm, expressed as effective conc.
Mus musculus [4] = species: Mus musculus; assay: In vitro reversal activity versus ~90% block by rocuronium in isolated mouse hemidiaphragm, expressed as % of maximum reversal at 14.4 uM conc.

- EC50 (Mus musculus [3]): 6.4 µM
SMILES: CNC(=O)CSCC1O[C@@H]2O[C@@H]3C(CSCC(=O)NC)O[C@H](O[C@@H]4C(CSCC(=O)NC)O[C@H](O[C@@H]5C(CSCC(=O)NC)O[C@H](O[C@@H]6C(CSCC(=O)NC)O[C@H](O[C@@H]7C(CSCC(=O)NC)O[C@H](O[C@@H]8C(CSCC(=O)NC)O[C@H](O[C@@H]9C(CSCC(=O)NC)O[C@H](O[C@H]1C(O)C2O)C(O)C9O)C(O)C8O)C(O)C7O)C(O)C6O)C(O)C5O)C(O)C4O)C(O)C3O (some centres undefined)
- ED50 (Cavia porcellus [1]): 1.54 µmol/kg
- Max reversal (Cavia porcellus [2]): 102.2%
- Max reversal (Mus musculus [4]): 79.6%
